The values that follow come from ChEMBL document CHEMBL4138228, “Substituted carbamothioic amine-1-carbothioic thioanhydrides as novel trichomonicidal fungicides: Design, synthesis, and biology” (Eur J Med Chem, 2018).

Converted amounts (≈) assume the structure as drawn. Bounds are passed on as bounds.

In one data set the test system is Cryptococcus neoformans. In words: Antifungal activity against Cryptococcus neoformans after 48 hrs by broth microdilution method. Type of data set: functional. In a few lines:
(§1)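 Broth microdilution per NCCLS guidelines in MOPS-buffered RPMI 1640; starting inoculum 1-5 x 10^3 CFU/mL; plates incubated at 35 °C; MIC recorded after 48 h; fluconazole as reference; experiments repeated three times.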

For a further data set, the system named is Nakaseomyces glabratus. The data set is described as follows: Antifungal activity against Candida glabrata ATCC 2001 after 48 hrs by broth microdilution method. Format: functional. The following applies: ATCC 2001, 48 h. In a few lines:
as §1

In data set [1] the test system is Candida albicans. In words: Antifungal activity against Candida albicans ATCC 10231 after 48 hrs by broth microdilution method. Format: functional. The following applies: ATCC 10231, 48 h. Summed up:
as §1

Data set [2] relates to Trichomonas vaginalis. The data set is described as follows: Antitrichomonas activity against metronidazole-resistant Trichomonas vaginalis CDC085 ATCC 50143 assessed as decrease in cell viability after 48 hrs by trypan blue exclusion method. Type of data set: functional. The following applies: CDC085 ATCC 50143, 48 h.
The subject of data set [3] is Trichomonas vaginalis. In words: Potency index, ratio of metronidazole MIC to test compound MIC for metronidazole-resistant Trichomonas vaginalis CDC085 ATCC 50143. Type of data set: functional.
A short description of data set [4]: Selectivity index, ratio of IC50 for human HeLa cells to MIC for metronidazole-resistant Trichomonas vaginalis CDC085 ATCC 50143. Format: toxicity. The following applies: read-out: Selectivity Index.
Another data set concerns Candida parapsilosis. The data set is described as follows: Antifungal activity against Candida parapsilosis ATCC 22019 after 48 hrs by broth microdilution method. The note with it: Lodderomyces parapsilosis, ATCC 22019, 48 h. Format: functional. In a few lines:
as §1

Data set [5] concerns Candida albicans. In words: Antifungal activity against Candida albicans ATCC 14053 after 48 hrs by broth microdilution method. Type of data set: functional. The note with it: ATCC 14053, 48 h. Summed up:
as §1

For data set [6], the system named is Candida albicans. In words: Antifungal activity against Candida albicans MTCC 183 after 48 hrs by broth microdilution method. The following applies: MTCC 183, 48 h. Format: functional. In a few lines: as §1
The nature of data set [7]: Selectivity index, ratio of IC50 for human HeLa cells to MIC for metronidazole-susceptible Trichomonas vaginalis. Format: toxicity. The following applies: read-out: Selectivity Index.
In a further data set the test system is HeLa. In words: Cytotoxicity against human HeLa cells after 24 hrs by MTT assay. Format: cell-based.
Data set [8] relates to Trichomonas vaginalis. The data set is described as follows: Antitrichomonas activity against metronidazole-susceptible Trichomonas vaginalis assessed as decrease in cell viability after 48 hrs by trypan blue exclusion method. Type of data set: functional.
Data set [9] deals with Candida albicans. The data set is described as follows: Antifungal activity against Candida albicans patient isolate after 48 hrs by broth microdilution method. Format: functional. Summed up: as §1
Data set [10] has as its system Candida albicans. In words: Antifungal activity against Candida albicans ATCC 66027 after 48 hrs by broth microdilution method. Format: functional. The note with it: ATCC 66027, 48 h. In a few lines:
as §1

Data set [11] has as its system Trichophyton mentagrophytes. The data set is described as follows: Antifungal activity against Trichophyton mentagrophytes after 48 hrs by broth microdilution method. Type of data set: functional. Summed up:
as §1

In another data set the test system is Sporothrix schenckii. In words: Antifungal activity against Sporothrix schenckii after 48 hrs by broth microdilution method. Type of data set: functional. Summed up: as §1

Consider `CN(C)C(=S)SC(=S)N1CCCCC1`, for which the MIC in the data set with Cryptococcus neoformans is 202 µM (≈ 50.1 µg/mL); against Nakaseomyces glabratus, 50.4 µM (≈ 12.5 µg/mL); with Candida albicans [1] it was 50.4 µM (≈ 12.5 µg/mL); in the data set with Trichomonas vaginalis [2], 101 µM (≈ 25 µg/mL); in the data set with Candida parapsilosis, 101 µM (≈ 25 µg/mL); against Candida albicans [5] it was 25.2 µM (≈ 6.26 µg/mL). Besides, the MIC worked out at 50.4 µM (≈ 12.5 µg/mL) with Candida albicans [6]; 25.2 µM (≈ 6.26 µg/mL) with Trichomonas vaginalis [8]; 101 µM (≈ 25 µg/mL) in the data set with Candida albicans [9]; 50.4 µM (≈ 12.5 µg/mL) in the data set with Candida albicans [10]; 101 µM (≈ 25 µg/mL) in data set [11]; 101 µM (≈ 25 µg/mL) in the data set on Sporothrix schenckii. Also, the Ratio in the data set with Trichomonas vaginalis [3] is reported as 1.5 - 3.8. In addition, the selectivity ratio in [4] was above 50; in data set [7], above 200. The IC50 with HeLa is above 5000 µM.

Turning to `CN(C)C(=S)SC(=S)N1CCN(c2ccccc2)CC1`, the MIC against Cryptococcus neoformans was 76.7 µM (≈ 25 µg/mL); with Nakaseomyces glabratus it was above 153 µM; against Candida albicans [1], above 153 µM; with Trichomonas vaginalis [2] it was 76.7 µM (≈ 25 µg/mL); against Candida parapsilosis, 76.7 µM (≈ 25 µg/mL); in the data set on Candida albicans [5], above 153 µM. Besides, the MIC was above 153 µM with Candida albicans [6]; 38.3 µM (≈ 12.5 µg/mL) with Trichomonas vaginalis [8]; 38.3 µM (≈ 12.5 µg/mL) against Candida albicans [9]; above 153 µM against Candida albicans [10]; 76.7 µM (≈ 25 µg/mL) in data set [11]; 76.7 µM (≈ 25 µg/mL) in the data set on Sporothrix schenckii. Further, in the data set on Trichomonas vaginalis [3], the Ratio is recorded as 1.3 - 9.5. For the same compound, the selectivity ratio amounted to 21 in [4] and 42 in data set [7]. Moreover, the 50% inhibitory concentration (IC50) in the data set with HeLa is 1610 µM.

Take `CC1CCCN(C(=S)SC(=S)N(C)C)C1` (configuration not stated): the MIC against Cryptococcus neoformans stood at 47.7 µM (≈ 12.5 µg/mL); against Nakaseomyces glabratus, 95.4 µM (≈ 25 µg/mL); against Candida albicans [1] it was 95.4 µM (≈ 25 µg/mL); with Trichomonas vaginalis [2] it was 95.4 µM (≈ 25 µg/mL); in the data set on Candida parapsilosis it was 23.9 µM (≈ 6.26 µg/mL); against Candida albicans [5], 95.4 µM (≈ 25 µg/mL). For the same compound, the MIC against Candida albicans [6] was found to be 47.7 µM (≈ 12.5 µg/mL); in the data set with Trichomonas vaginalis [8], 47.7 µM (≈ 12.5 µg/mL); against Candida albicans [9], 23.9 µM (≈ 6.26 µg/mL); in the data set with Candida albicans [10], 47.7 µM (≈ 12.5 µg/mL); in data set [11], 23.9 µM (≈ 6.26 µg/mL); with Sporothrix schenckii, 23.9 µM (≈ 6.26 µg/mL). Besides, in the data set with Trichomonas vaginalis [3], the Ratio was 1.5 - 3.8. The selectivity ratio was found to be 30 in data set [4] and 60 in data set [7]. In the data set on HeLa, this compound displayed an IC50 of 2900 µM.

On to `CN1CCN(C(=S)SC(=S)N(C)C)CC1`, for which the MIC was 190 µM (≈ 50.1 µg/mL) in the data set with Cryptococcus neoformans; 190 µM (≈ 50.1 µg/mL) with Nakaseomyces glabratus; 190 µM (≈ 50.1 µg/mL) in the data set on Candida albicans [1]; 95 µM (≈ 25 µg/mL) with Trichomonas vaginalis [2]; 190 µM (≈ 50.1 µg/mL) with Candida parapsilosis; 95 µM (≈ 25 µg/mL) against Candida albicans [5]. For the same compound, the MIC in the data set with Candida albicans [6] is 95 µM (≈ 25 µg/mL); with Trichomonas vaginalis [8], 47.5 µM (≈ 12.5 µg/mL); against Candida albicans [9], 95 µM (≈ 25 µg/mL); against Candida albicans [10], 47.5 µM (≈ 12.5 µg/mL); in data set [11], 95 µM (≈ 25 µg/mL); in the data set on Sporothrix schenckii it was 95 µM (≈ 25 µg/mL). Besides, in the data set with Trichomonas vaginalis [3], the Ratio is listed as 1.3 - 9.5. For the same compound, the selectivity ratio in data set [4] was 12; in [7], 26. Further, in the data set with HeLa, the IC50 amounted to 1220 µM.

Turning to `CCCCNC(=S)N1CCN(C(=S)SC(=S)N(C)C)CC1`, the MIC was above 137 µM against Cryptococcus neoformans; above 137 µM against Nakaseomyces glabratus; above 137 µM in the data set on Candida albicans [1]; 137 µM (≈ 49.9 µg/mL) in the data set on Trichomonas vaginalis [2]; 137 µM (≈ 49.9 µg/mL) in the data set with Candida parapsilosis; above 137 µM with Candida albicans [5]. The MIC with Candida albicans [6] was above 137 µM; with Trichomonas vaginalis [8], 68.5 µM (≈ 25 µg/mL); in the data set on Candida albicans [9] it was 137 µM (≈ 49.9 µg/mL); with Candida albicans [10] it was above 137 µM; in [11], 137 µM (≈ 49.9 µg/mL); in the data set on Sporothrix schenckii it was 137 µM (≈ 49.9 µg/mL). Further, in the data set with Trichomonas vaginalis [3], the Ratio is 1.3 - 11.2. Also, the selectivity ratio in data set [4] stood at 20; in data set [7] it was 41. For the same compound, the IC50 in the data set with HeLa was determined as 2840 µM.

In the case of `CN(C)C(=S)SC(=S)N1CCN(C(=S)SCc2ccccc2)CC1`, the MIC is 60.1 µM (≈ 25 µg/mL) with Cryptococcus neoformans; 120 µM (≈ 50 µg/mL) in the data set with Nakaseomyces glabratus; above 120 µM in the data set with Candida albicans [1]; 120 µM (≈ 50 µg/mL) in the data set on Trichomonas vaginalis [2]; 7.5 µM (≈ 3.12 µg/mL) in the data set with Candida parapsilosis; 120 µM (≈ 50 µg/mL) in the data set with Candida albicans [5]. The MIC in the data set with Candida albicans [6] worked out at 120 µM (≈ 50 µg/mL); in the data set with Trichomonas vaginalis [8], 60.1 µM (≈ 25 µg/mL); against Candida albicans [9], 30 µM (≈ 12.5 µg/mL); against Candida albicans [10] it was 30 µM (≈ 12.5 µg/mL); in [11], 60.1 µM (≈ 25 µg/mL); in the data set on Sporothrix schenckii it was 60.1 µM (≈ 25 µg/mL). For the same compound, the Ratio in the data set with Trichomonas vaginalis [3] is recorded as 1.3 - 11.2. For the same compound, the selectivity ratio in data set [4] is above 41; in data set [7] it was above 83. Moreover, in the data set with HeLa, the IC50 was above 5000 µM.

As to `CN(C)C(=S)SC(=S)N1CCN(C(=S)NCc2ccccc2)CC1`, the MIC in the data set with Cryptococcus neoformans was above 125 µM; in the data set on Nakaseomyces glabratus it was above 125 µM; with Candida albicans [1], above 125 µM; in the data set with Trichomonas vaginalis [2] it was 251 µM (≈ 99.9 µg/mL); in the data set on Candida parapsilosis, above 125 µM; with Candida albicans [5], above 125 µM. Also, the minimal inhibitory concentration (MIC) in the data set with Candida albicans [6] is above 125 µM; with Trichomonas vaginalis [8] it was 125 µM (≈ 50 µg/mL); in the data set on Candida albicans [9] it was above 125 µM; with Candida albicans [10] it was above 125 µM; in data set [11], 125 µM (≈ 50 µg/mL); in the data set on Sporothrix schenckii, 125 µM (≈ 50 µg/mL). The Ratio in the data set on Trichomonas vaginalis [3] is reported as 1.3 - 11.2. For the same compound, the selectivity ratio in data set [4] is above 20; in [7], above 40. In the data set with HeLa, this compound had an IC50 above 5000 µM.
